From ChEMBL document CHEMBL4304834, “3-Amino-chromanes and Tetrahydroquinolines as Selective 5-HT2B, 5-HT7, or σ1 Receptor Ligands” (ACS Med Chem Lett, 2019) come the findings set out here.

SMILES strings stand for the structures.

Holding throughout (assay type): cell-based
For test [1], the target named is 5-hydroxytryptamine receptor 1B (Homo sapiens, UniProt P28222). Put plainly: Displacement of [3H]5-CT from human recombinant 5-HT1B receptor expressed in stable HEK cells after 90 mins by microbeta scintillation counting method. Summed up: (§1)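 Radioligand binding was run by the NIMH Psychoactive Drug Screening Program. Compounds were first screened at 10 μM. Those giving ≥50% binding were taken to full competition curves. Ki is reported as pKi from a sigmoidal curve fit of triplicate measurements in a single experiment; the error is the curve-fit error.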
Chain of 5-hydroxytryptamine receptor 1B (P28222 whole entry): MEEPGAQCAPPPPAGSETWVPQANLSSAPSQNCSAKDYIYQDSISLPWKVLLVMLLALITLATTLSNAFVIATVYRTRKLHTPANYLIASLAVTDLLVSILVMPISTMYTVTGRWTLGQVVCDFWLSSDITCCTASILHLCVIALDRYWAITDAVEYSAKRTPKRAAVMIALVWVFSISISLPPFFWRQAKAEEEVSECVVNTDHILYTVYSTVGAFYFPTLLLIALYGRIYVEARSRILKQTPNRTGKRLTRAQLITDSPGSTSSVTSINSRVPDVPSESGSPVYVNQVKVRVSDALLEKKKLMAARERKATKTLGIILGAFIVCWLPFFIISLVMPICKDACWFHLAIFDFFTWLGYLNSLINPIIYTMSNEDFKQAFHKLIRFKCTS
(Loss of bound radioactivity is the signal in a displacement assay; it reports binding, not function.)

For another test, the target named is Mu-type opioid receptor (Homo sapiens, UniProt P35372). Put plainly: Displacement of [3H]-DAMGO from human recombinant MOR receptor expressed in stable HEK cells after 90 mins by microbeta scintillation counting method. Summed up: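 Radioligand binding run by the NIMH Psychoactive Drug Screening Program. […] Otherwise Ki comes from sigmoidal curve fits of triplicate measurements in a single experiment, or is averaged over repeated experiments each run in triplicate.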
Chain of Mu-type opioid receptor (P35372 whole entry): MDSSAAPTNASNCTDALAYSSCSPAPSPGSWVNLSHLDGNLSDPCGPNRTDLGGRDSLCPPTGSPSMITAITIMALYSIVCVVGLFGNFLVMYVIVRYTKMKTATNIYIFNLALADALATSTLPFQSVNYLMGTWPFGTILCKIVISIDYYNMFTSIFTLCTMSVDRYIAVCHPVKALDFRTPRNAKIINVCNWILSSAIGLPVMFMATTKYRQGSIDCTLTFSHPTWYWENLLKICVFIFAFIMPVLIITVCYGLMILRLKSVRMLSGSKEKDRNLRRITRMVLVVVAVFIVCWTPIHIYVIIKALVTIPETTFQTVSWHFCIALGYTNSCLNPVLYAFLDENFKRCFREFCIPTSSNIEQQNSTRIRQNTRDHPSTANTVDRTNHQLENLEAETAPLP

In test [2] the target is T1, Alpha-1D adrenergic receptor (Homo sapiens, UniProt P25100).
T1 sequence (P25100 whole entry): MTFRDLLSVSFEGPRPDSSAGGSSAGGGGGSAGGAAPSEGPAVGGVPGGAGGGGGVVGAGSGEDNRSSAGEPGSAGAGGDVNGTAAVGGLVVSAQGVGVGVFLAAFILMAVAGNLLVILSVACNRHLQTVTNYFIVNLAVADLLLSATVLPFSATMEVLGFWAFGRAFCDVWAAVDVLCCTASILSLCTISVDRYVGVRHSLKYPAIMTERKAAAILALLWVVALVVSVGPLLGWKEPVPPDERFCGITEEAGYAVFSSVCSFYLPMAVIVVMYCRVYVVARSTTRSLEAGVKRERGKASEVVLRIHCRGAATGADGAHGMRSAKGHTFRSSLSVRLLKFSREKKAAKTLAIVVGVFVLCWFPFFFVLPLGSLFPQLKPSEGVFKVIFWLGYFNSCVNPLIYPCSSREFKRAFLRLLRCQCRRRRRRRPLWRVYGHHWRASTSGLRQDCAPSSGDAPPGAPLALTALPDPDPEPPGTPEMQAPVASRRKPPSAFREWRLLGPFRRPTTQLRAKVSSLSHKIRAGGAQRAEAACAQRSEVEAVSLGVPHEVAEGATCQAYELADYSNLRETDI
Put plainly: Displacement of [3H]-Prazosin from human recombinant adrenergic Alpha1D receptor expressed in cells after 90 mins by microbeta scintillation counting method. In a few lines: as §1

Test [3] has as its target T2, Muscarinic acetylcholine receptor M1 (Homo sapiens) (UniProt P11229).
T2 sequence (whole entry): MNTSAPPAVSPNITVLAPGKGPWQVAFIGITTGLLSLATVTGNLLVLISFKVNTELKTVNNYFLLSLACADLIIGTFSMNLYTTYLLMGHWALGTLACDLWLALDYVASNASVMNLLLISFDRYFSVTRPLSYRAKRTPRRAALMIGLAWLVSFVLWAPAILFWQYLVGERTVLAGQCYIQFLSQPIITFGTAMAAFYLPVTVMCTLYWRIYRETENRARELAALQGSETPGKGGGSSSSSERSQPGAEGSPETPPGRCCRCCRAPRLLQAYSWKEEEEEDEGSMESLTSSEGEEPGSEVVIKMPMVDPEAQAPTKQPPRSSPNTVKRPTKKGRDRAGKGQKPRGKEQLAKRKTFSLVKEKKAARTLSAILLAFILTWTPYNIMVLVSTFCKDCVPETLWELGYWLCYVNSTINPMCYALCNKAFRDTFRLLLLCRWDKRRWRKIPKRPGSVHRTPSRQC
Put plainly: Displacement of [3H]-QNB/[3H]-NMS from human recombinant Muscarinic acetylcholine M1 receptor expressed in stable CHO cells at 10 uM after 90 mins by microbeta scintillation counting method relative to control.

Test [4] deals with T3, Alpha-1B adrenergic receptor (Homo sapiens, UniProt P35368).
T3 sequence (P35368 whole entry): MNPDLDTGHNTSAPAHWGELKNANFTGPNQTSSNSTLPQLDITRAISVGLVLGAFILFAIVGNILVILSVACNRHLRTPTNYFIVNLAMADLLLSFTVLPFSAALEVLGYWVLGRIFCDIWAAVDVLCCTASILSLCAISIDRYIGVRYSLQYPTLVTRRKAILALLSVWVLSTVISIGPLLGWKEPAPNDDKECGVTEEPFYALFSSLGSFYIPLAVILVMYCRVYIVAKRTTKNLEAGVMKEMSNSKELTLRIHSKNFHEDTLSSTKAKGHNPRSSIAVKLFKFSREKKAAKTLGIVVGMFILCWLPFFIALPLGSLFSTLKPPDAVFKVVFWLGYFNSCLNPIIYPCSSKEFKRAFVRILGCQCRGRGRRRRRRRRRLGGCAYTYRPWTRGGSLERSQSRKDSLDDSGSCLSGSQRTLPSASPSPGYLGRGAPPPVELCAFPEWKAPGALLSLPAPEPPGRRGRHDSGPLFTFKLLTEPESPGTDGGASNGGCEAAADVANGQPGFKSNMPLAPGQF
Put plainly: Displacement of [3H]-Prazosin from human recombinant adrenergic Alpha1B receptor expressed in HEKT cells after 90 mins by microbeta scintillation counting method. Summed up: as §1

Another test has as its target T4, D(4) dopamine receptor (Homo sapiens, UniProt P21917).
T4 sequence (P21917 whole entry): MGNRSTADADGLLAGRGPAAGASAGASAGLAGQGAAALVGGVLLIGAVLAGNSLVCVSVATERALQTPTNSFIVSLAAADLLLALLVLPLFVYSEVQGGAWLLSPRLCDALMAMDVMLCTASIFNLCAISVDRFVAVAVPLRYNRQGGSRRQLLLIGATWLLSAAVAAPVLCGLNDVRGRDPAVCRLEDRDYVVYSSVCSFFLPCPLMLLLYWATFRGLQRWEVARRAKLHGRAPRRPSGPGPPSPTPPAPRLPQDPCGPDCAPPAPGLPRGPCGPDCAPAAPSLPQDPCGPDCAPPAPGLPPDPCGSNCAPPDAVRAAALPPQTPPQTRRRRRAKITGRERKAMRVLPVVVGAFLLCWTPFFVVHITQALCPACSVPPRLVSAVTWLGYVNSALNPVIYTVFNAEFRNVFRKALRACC
Put plainly: Displacement of [3H]-methylspiperone from human recombinant dopamine D4 receptor expressed in Stable HEK cells after 90 mins by microbeta scintillation counting method. In a few lines: as §1

On to `COc1cc(OC)c2c(c1)OC[C@@]1(C)NCC[C@@H]21` (racemic), for which the Ki (in test [1]; on Mu-type opioid receptor; in test [2]; in test [4]; on D(4) dopamine receptor) was more than 10 µM throughout. Besides, the inhibition in test [3] was less than 50%.

On to `C[C@@]12CN(c3ccccc3)c3ccccc3[C@@H]1CCN2` (racemic), for which the Ki in test [1] was more than 10 µM; on Mu-type opioid receptor it was more than 10 µM; in test [2], 1 µM; in test [4], more than 10 µM; on D(4) dopamine receptor, more than 10 µM.

Consider `CC[C@H]1c2ccccc2N(c2ccccc2)C[C@@]1(C)N` (racemic), for which the Ki in test [1] is more than 10 µM; on Mu-type opioid receptor it was more than 10 µM; in test [2], more than 10 µM; in test [4] it was more than 10 µM; on D(4) dopamine receptor, 2 µM.

`CC[C@H]1c2cc(C)ccc2OC[C@@]1(C)N` (racemic): the Ki (in test [1]; on Mu-type opioid receptor; in test [2]; in test [4]; at D(4) dopamine receptor) was more than 10 µM in each case. The inhibition in test [3] is less than 50%.

For `CC[C@H]1c2cc(OC)ccc2CC[C@@]1(C)N` (racemic), the Ki in test [1] was more than 10 µM; at Mu-type opioid receptor, 2 µM; in test [2] it was more than 10 µM; in test [4], more than 10 µM; on D(4) dopamine receptor, more than 10 µM. In test [3], the inhibition is less than 50%.

By Ki is commonly meant a dissociation constant, usually derived from enzyme kinetics or from competition with a known ligand. As usually defined, the inhibition is the share of the control response that was lost under treatment.
